An excerpt weighted towards active compounds, which were near 0.99% of everything screened.
PME-1 primary – PME-1 inhibitors via competitive probe labeling, primary screen, biochemical, fluorescence polarization, FP-Rh probe, HTS; inhibition, % at 5.9 µM; recombinant PME-1; AID 2130, 2009; Protein phosphatase methylesterase 1 (Homo sapiens), Q9Y570; 320,000 compounds, 0.53% hits;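 active means inhibition above the campaign mean of all compounds plus 3 SD, cut at about 26% in these data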;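 further: competitive labeling of PME-1 active site by serine hydrolase directed probe; 0% = PME-1 with DMSO and 100% = wells lacking PME-1 enzyme; inhibitors block probe labeling so polarization falls and inhibition rises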
LYPLA1 counter – LYPLA1 inhibitors, primary screen, counter-screen for PME1 inhibitor project, biochemical, fluorescence polarization, FP-Rh probe ABPP; recombinant LYPLA1; 320,000 compounds, 0.16% hits; Acyl-protein thioesterase 1 (Homo sapiens), O75608; inhibition, % at 5.9 µM; AID 2174, 2009;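 active means inhibition above the mean of all tested compounds plus 3 SD, set per campaign, cut at about 14% in these data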;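 further: inhibitors block serine hydrolase probe labeling of LYPLA1 so polarization falls; 0% = enzyme with DMSO and 100% = wells lacking LYPLA1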
Target sequence (O75608 whole entry, looked up): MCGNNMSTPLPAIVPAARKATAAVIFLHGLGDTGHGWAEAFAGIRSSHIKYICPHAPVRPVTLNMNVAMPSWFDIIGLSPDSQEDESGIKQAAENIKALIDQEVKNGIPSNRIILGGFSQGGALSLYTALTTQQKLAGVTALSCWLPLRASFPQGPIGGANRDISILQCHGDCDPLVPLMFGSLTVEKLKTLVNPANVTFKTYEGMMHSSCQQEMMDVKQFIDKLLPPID
Fam108B counter – mouse Fam108B serine hydrolase inhibitors, primary screen, counter-screen for RBBP9 inhibitor project, biochemical, fluorescence polarization | inhibition, % at 9.51 µM | 300,000 compounds, 0.33% hits | recombinant Fam108B, FP-Rh probe fluorescence polarization;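 active means inhibition above the screen mean inhibition plus 3 SD, computed separately per campaign, cut at about 18% in these data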;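 further: inhibitors lower polarization as less probe binds the enzyme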
LYPLA2 inh – LYPLA2 inhibitors, primary screen, counter-screen for PME1 inhibitor project, biochemical, fluorescence polarization, FP-Rh probe ABPP; recombinant LYPLA2; AID 2177, 2009; inhibition, % at 5.9 µM; 320,000 compounds, 0.38% hits;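 active means inhibition above the screen-wide mean plus 3 SD, limit set per campaign, cut at about 26% in these data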;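 further: 0% = LYPLA2 with DMSO and 100% = wells lacking LYPLA2 enzyme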
RBBP9 inh – human RBBP9 inhibitors, primary screen, biochemical, fluorescence polarization, FP-Rh probe, HTS; Serine hydrolase RBBP9 (Homo sapiens), O75884; recombinant RBBP9; inhibition, % at 7.94 µM; 220,000 compounds, 0.2% hits;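 active means inhibition above the campaign mean of all tested compounds plus 3 SD, cut at about 14% in these data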;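 further: plate controls were DMSO wells with RBBP9 for no effect and wells lacking RBBP9 protein for full effect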
Target sequence (O75884 whole entry, looked up): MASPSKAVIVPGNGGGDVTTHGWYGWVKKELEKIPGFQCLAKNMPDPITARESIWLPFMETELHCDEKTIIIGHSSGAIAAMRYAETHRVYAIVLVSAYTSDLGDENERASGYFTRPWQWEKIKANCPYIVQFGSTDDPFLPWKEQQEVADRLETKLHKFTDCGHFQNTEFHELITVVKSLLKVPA
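Test system: recombinant human RBBP9. Quantity: 2.5 µM RBBP9 dispensing solution, before mixing. Detection: FP readout at 525/598 nm. Reagent: Serine-hydrolase probe FP-Rh, 375 nM pre-mixing. Measure: % inhibition. Control set: DMSO-treated enzyme wells and wells lacking RBBP9. Buffer or medium: Tris-NaCl-Pluronic buffer, pH 8.0. Times: preincubation 30 min plus labeling 45 min at 25 °C.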
Fam108b confirm – mouse Fam108b serine hydrolase inhibitors, confirmation, counter-screen for RBBP9 inhibitor project, biochemical, fluorescence polarization, triplicate. shares compounds with Fam108B counter. recombinant Fam108b, FP-Rh probe fluorescence polarization. inhibition, % at 9.51 µM. 930 compounds, 44% hits;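 active means inhibition above a limit from the primary screen, the mean over all compounds plus 3 SD, cut at about 19% in these data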;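 further: 0% = median of active Fam108b wells and 100% = catalytically dead S170A mutant; inhibitors free the probe so polarization falls as inhibition rises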
Fam108b inh – inhibition of mouse Fam108b by HTS hits, late-stage follow-up, biochemical, gel-based ABPP, soluble recombinant form | shares compounds with Fam108B counter | fluorophosphonate probe | inhibition, % at 20 µM | 260 compounds, 44% hits; in the data active means inhibition above about 40%
Active calls of the source: *; / = no result shown; + = active, no number.

SMILES | PME-1 primary | LYPLA1 counter | Fam108B counter | LYPLA2 inh | RBBP9 inh | Fam108b confirm | others
O=c1oc2cc(O)ccc2cc1-c1nc2c(s1)CCc1ccccc1-2 | 8.6 | -0.4 | 22.4* | 0.5 | -3.5 | 23.4*
O=C(Nc1cccc(-c2csc(Nc3ccc(Cl)cc3)n2)c1)c1cc([N+](=O)[O-])cc(C(F)(F)F)c1 | 35.5* | -20.5 | 58.9* | 6.2 | / | 67.6* | Fam108b inh=100.0*
C/C(=N\OCc1nc2ccccc2c(=O)n1/N=C/c1cc([N+](=O)[O-])ccc1O)c1ccccc1 | 0.4 | -13.3 | 19.1* | -17.6 | -2.5 | -9.5
CSC[C@@H]1NC(=S)N(c2ccc(C)cc2)C1=O | 60.3* | 10.2 | 30.6* | 20.3 | -4.2 | 50.2* | Fam108b inh=40.0*
O=C(Nc1cccc(-c2csc(Nc3ccccc3)n2)c1)c1cc([N+](=O)[O-])cc(C(F)(F)F)c1 | 31.5* | -16.0 | 37.1* | -5.2 | / | 21.1*
CCN1CCc2c(sc(NC(=O)Nc3ccc(Cl)c(Cl)c3)c2C(N)=O)C1 | 56.7* | 13.8 | 31.9* | 14.3 | 2.5 | 4.1
C/C(=N\OCc1nc2ccccc2c(=O)n1/N=C/c1cc(C)cc([N+](=O)[O-])c1O)c1ccccc1 | -4.9 | -15.0 | 24.0* | -17.2 | -1.9 | 17.1
O=C(Nc1ccc(S(=O)(=O)Nc2ncccn2)cc1)c1cccc(S(=O)(=O)N2CCCC2)c1 | 1.8 | 0.4 | 2.2 | -2.5 | -2.0 | /
CC(=O)c1ccc(N2CCN(C(=O)CCS(=O)(=O)c3ccc(C)cc3)CC2)cc1 | -4.5 | 4.9 | -6.5 | 16.6 | -5.6 | /
Cc1[nH]n(C(N)=S)c(=O)c1N=Nc1ccccc1C(F)(F)F | 1.9 | -1.5 | 24.3* | -1.2 | / | 27.4*
CCOC(=O)N1CCN(/C=C(\C#N)c2nc3ccccc3s2)CC1 | 0.1 | -3.9 | 0.0 | -5.6 | 3.0 | /
O=[N+]([O-])c1cc(/C=N\Nc2nc(-c3ccccc3)cs2)ccc1O | 22.7 | 1.2 | 25.0* | 1.9 | 0.9 | 24.8*
N=C1/C(=C\c2coc3ccccc3c2=O)C(=O)N=C2SC=CN12 | 14.8 | -0.3 | 9.1 | 6.4 | 0.3 | /
CCN(CC)c1nc(N)c2c(N)nc3c(c2c1C#N)CC(c1ccccc1)O3 (stereo not drawn) | -1.2 | 1.6 | 11.8 | 8.1 | -0.6 | /
O=C(Nc1cccc(-c2csc(Nc3ccc(Cl)cc3)n2)c1)c1ccccc1 | 1.3 | -25.9 | 24.1* | -17.6 | / | 19.6*
CC(SC1=NCCN1S(C)(=O)=O)c1ccccc1 (stereo not drawn) | 3.6 | 0.0 | -2.4 | 0.8 | / | /
Cc1ccc(C)c(-n2c(-c3ccc(Br)cc3)csc2=NC(=O)c2ccccc2F)c1 | -14.2 | -2.2 | -3.2 | -9.6 | -4.5 | /
COc1ccc(OC)c(/C=C2\S/C(=N/NC(=O)c3ccc4ccccc4c3)NC2=O)c1 | 22.6 | -2.4 | 32.3* | 0.7 | -2.7 | 15.1
CS(=O)(=O)Nc1cccc(C2=NN(S(C)(=O)=O)C(c3ccc4c(c3)OCO4)C2)c1 (stereo not drawn) | 15.3 | -2.8 | 1.7 | 5.2 | -4.9 | /
CCCN1C(=O)S/C(=C\c2ccc(N3CCOCC3)o2)C1=O | -7.9 | -1.4 | -13.1 | -7.4 | -3.7 | /
O=C(NN1C(=O)/C(=C/c2ccc(O)c([N+](=O)[O-])c2)SC1=S)c1ccccc1Cl | -8.3 | -3.5 | 24.8* | -2.3 | 5.1 | 20.4*
Oc1cccc(Nc2nc(O)c(/C=C3\C=Nc4ccccc43)s2)c1 | 28.0* | -18.7 | 44.5* | -21.3 | 17.1* | 16.0
CC1=Nc2ccccc2/C1=C/c1sc(=O)n(CC(=O)N2CCCC2)c1O | 5.1 | -0.8 | 3.7 | -4.2 | -6.5 | /
O=C(O)c1ccc2c(c1)[C@@H]1C=CC[C@@H]1[C@H](c1ccccn1)N2 | -34.5 | -7.3 | 38.7* | 10.3 | 4.8 | + | Fam108b inh=0.0
CCOC(=O)C1(C)/C(=N/Nc2ccc(S(N)(=O)=O)cc2)C(=O)C(=O)N1c1ccccc1 (stereo not drawn) | -4.8 | -3.8 | 0.9 | -1.9 | 4.1 | /
